{"source": "ChEMBL document CHEMBL1921794", "about": "“Synthesis and in vitro evaluation of analogues of avocado-produced toxin (+)-(R)-persin in human breast cancer cells” (Bioorg Med Chem, 2011)", "key": {"OVCAR-3": {"tested_on": "OVCAR-3", "assay": "Cytotoxicity against BimEL, BimL and BimS deficient human OVCAR3 cells expressing p53 mutant assessed as growth inhibition after 24 hrs by MTS assay", "format": "functional, cell-based", "conditions": "OVCAR-3, 24 h", "outline": "(§1)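 Cell lines were obtained from ATCC, plated in 96-well plates, and exposed in triplicate to drug or vehicle for 24 h. Viability was measured by MTS absorbance at 490 nm, taken as a percentage of solvent-treated controls, and IC50 was derived.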"}, "IGROV-1": {"tested_on": "IGROV-1", "assay": "Cytotoxicity against human IGROV1 cells expressing p53 mutant, BimEL, BimL and BimS assessed as growth inhibition after 24 hrs by MTS assay", "format": "functional, cell-based", "conditions": "IGROV-1, 24 h", "outline": "as §1"}, "T47D": {"tested_on": "T47D", "assay": "Cytotoxicity against BimL, BimS deficient human T47D cells expressing ER, p53 mutant, BimEL assessed as growth inhibition after 24 hrs by MTS assay", "format": "functional, cell-based", "outline": "(§2)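 ATCC breast cancer cells kept in RPMI-1640 with 5% FCS, insulin and glutamine under standard conditions. Cells in 96-well plates were treated in triplicate for 24 h with drug or vehicle. MTS viability was read as absorbance at 490 nm, expressed as a percentage of solvent controls, and IC50 was derived.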"}, "Hs-578T": {"tested_on": "Hs-578T", "assay": "Cytotoxicity against ER, BimEL, BimL and BimS deficient human Hs578T cells expressing p53 mutant assessed as growth inhibition after 24 hrs by MTS assay", "format": "functional, cell-based", "outline": "as §2"}, "LNCaP": {"tested_on": "LNCaP", "assay": "Cytotoxicity against human LNCAP cells expressing AR, wild type p53, BimEL, BimL and BimS assessed as growth inhibition after 24 hrs by MTS assay", "format": "functional, cell-based", "outline": "as §1"}, "MCF-10A": {"tested_on": "MCF-10A", "assay": "Cytotoxicity against ER, BimL and BimS deficient human MCF10A cells expressing wild type p53, BimEL assessed as growth inhibition after 24 hrs by MTS assay", "format": "cell-based", "outline": "as §1"}, "PC-3": {"tested_on": "PC-3", "assay": "Cytotoxicity against AR and BimS deficient human PC3 cells expressing p53 mutant, BimEL, BimL assessed as growth inhibition after 24 hrs by MTS assay", "format": "functional, cell-based", "conditions": "PC-3, 24 h", "outline": "as §1"}, "MDA-MB-157": {"tested_on": "MDA-MB-157", "assay": "Cytotoxicity against ER, BimL and BimS deficient human MDA-MB-157 cells expressing p53 mutant, BimEL assessed as growth inhibition after 24 hrs by MTS assay", "format": "functional, cell-based", "conditions": "MDA-MB-157, 24 h", "outline": "as §2"}, "SK-BR-3": {"tested_on": "SK-BR-3", "assay": "Cytotoxicity against ER deficient human SKBR3 cells expressing p53 mutant, BimEL, BimL and BimS assessed as growth inhibition after 24 hrs by MTS assay", "format": "functional, cell-based", "conditions": "SK-BR-3, 24 h", "outline": "as §2"}, "MCF7 [1]": {"tested_on": "MCF7", "assay": "Cytotoxicity against human MCF7 cells expressing ER assessed as growth inhibition after 24 hrs by MTS assay", "format": "functional, cell-based", "conditions": "MCF7, 24 h", "outline": "as §2"}, "MDA-MB-468": {"tested_on": "MDA-MB-468", "assay": "Cytotoxicity against ER deficient human MDA-MB-468 cells expressing p53 mutant, BimEL, BimL and BimS assessed as growth inhibition after 24 hrs by MTS assay", "format": "functional, cell-based", "conditions": "MDA-MB-468, 24 h", "outline": "as §2"}, "MDA-MB-231": {"tested_on": "MDA-MB-231", "assay": "Cytotoxicity against ER, BimEL, BimL and BimS deficient human MDA-MB-231 cells expressing p53 mutant assessed as growth inhibition after 24 hrs by MTS assay", "format": "functional, cell-based", "conditions": "MDA-MB-231, 24 h", "outline": "as §2"}, "MCF7 [2]": {"tested_on": "MCF7", "assay": "Cytotoxicity against human MCF7 cells expressing ER, wild type p53, BimEL, BimL and BimS assessed as growth inhibition after 24 hrs by MTS assay", "format": "functional, cell-based", "conditions": "MCF7, 24 h", "outline": "as §2"}}}
{"smiles": "CCCCCCCCCCCCCCCCCC(=O)C[C@@H](O)COC(C)=O", "values": [{"measurement": "IC50", "setting": "OVCAR-3", "value": "> 39", "unit": "µM"}, {"measurement": "IC50", "setting": "IGROV-1", "value": "> 39", "unit": "µM"}, {"measurement": "IC50", "setting": "T47D", "value": 20.7, "unit": "µM"}, {"measurement": "IC50", "setting": "Hs-578T", "value": "> 39", "unit": "µM"}, {"measurement": "IC50", "setting": "LNCaP", "value": "> 39", "unit": "µM"}, {"measurement": "IC50", "setting": "MCF-10A", "value": "> 39", "unit": "µM"}, {"measurement": "IC50", "setting": "PC-3", "value": "> 39", "unit": "µM"}, {"measurement": "IC50", "setting": "MDA-MB-157", "value": "> 39", "unit": "µM"}, {"measurement": "IC50", "setting": "SK-BR-3", "value": "> 39", "unit": "µM"}, {"measurement": "IC50", "setting": "MCF7 [1]", "value": 17.1, "unit": "µM"}, {"measurement": "IC50", "setting": "MDA-MB-468", "value": "> 39", "unit": "µM"}, {"measurement": "IC50", "setting": "MDA-MB-231", "value": "> 39", "unit": "µM"}, {"measurement": "IC50", "setting": "MCF7 [2]", "value": 18.2, "unit": "µM"}]}
{"smiles": "CCCCCCC(=O)C[C@@H](O)COC(C)=O", "values": [{"measurement": "IC50", "setting": "MCF7 [1]", "value": "> 65", "unit": "µM"}]}
{"smiles": "CCCCC/C=C\\C/C=C\\CCCCCCCC(=O)C[C@@H](O)COC(=O)c1ccccc1", "values": [{"measurement": "IC50", "setting": "MCF7 [1]", "value": 27, "unit": "µM"}]}
{"smiles": "CCCCC/C=C\\C/C=C\\CCCCCCCC(=O)C[C@H](COC(=O)c1ccccc1)OC(=O)c1ccccc1", "values": [{"measurement": "IC50", "setting": "MCF7 [1]", "value": "> 27", "unit": "µM"}]}
{"smiles": "CCCCC/C=C\\C/C=C\\CCCCCCCC(=O)C[C@@H](O)COC(=O)c1ccc(Br)cc1", "values": [{"measurement": "IC50", "setting": "MCF7 [1]", "value": 23.8, "unit": "µM"}]}
{"smiles": "CCCCC/C=C\\C/C=C\\CCCCCCCC(=O)C[C@H](COC(=O)c1ccc(Br)cc1)OC(=O)c1ccc(Br)cc1", "values": [{"measurement": "IC50", "setting": "MCF7 [1]", "value": "> 21", "unit": "µM"}]}
{"smiles": "CCCCC/C=C\\C/C=C\\CCCCCCCC(=O)/C=C/COC(=O)c1ccc([N+](=O)[O-])cc1", "values": [{"measurement": "IC50", "setting": "MCF7 [1]", "value": "> 32", "unit": "µM"}]}
{"smiles": "CCCCC/C=C\\C/C=C\\CCCCCCCC(=O)C[C@H](COC(=O)c1ccc([N+](=O)[O-])cc1)OC(=O)c1ccc([N+](=O)[O-])cc1", "values": [{"measurement": "IC50", "setting": "MCF7 [1]", "value": "> 24", "unit": "µM"}]}
{"smiles": "CCCCC/C=C\\C/C=C\\CCCCCCCC(=O)C[C@@H](O)COC(=O)c1ccncc1", "values": [{"measurement": "IC50", "setting": "MCF7 [1]", "value": 20.1, "unit": "µM"}]}
{"smiles": "CCCCCCCCCCCCCCCCCC(=O)C(C)(C)[C@@H](O)COC(C)=O", "values": [{"measurement": "IC50", "setting": "MCF7 [1]", "value": 29, "unit": "µM"}]}
{"smiles": "CCCCC/C=C\\C/C=C\\CCCCCCCC(=O)C[C@@H](O)COC(C)=O", "values": [{"measurement": "IC50", "setting": "OVCAR-3", "value": 27.9, "unit": "µM"}, {"measurement": "IC50", "setting": "IGROV-1", "value": 15.6, "unit": "µM"}, {"measurement": "IC50", "setting": "T47D", "value": 30.3, "unit": "µM"}, {"measurement": "IC50", "setting": "Hs-578T", "value": 32.1, "unit": "µM"}, {"measurement": "IC50", "setting": "LNCaP", "value": 22, "unit": "µM"}, {"measurement": "IC50", "setting": "MCF-10A", "value": "> 39", "unit": "µM"}, {"measurement": "IC50", "setting": "PC-3", "value": 30, "unit": "µM"}, {"measurement": "IC50", "setting": "MDA-MB-157", "value": 12.8, "unit": "µM"}, {"measurement": "IC50", "setting": "SK-BR-3", "value": 19.7, "unit": "µM"}, {"measurement": "IC50", "setting": "MCF7 [1]", "value": 15.1, "unit": "µM"}, {"measurement": "IC50", "setting": "MDA-MB-468", "value": 25, "unit": "µM"}, {"measurement": "IC50", "setting": "MDA-MB-231", "value": "> 39", "unit": "µM"}, {"measurement": "IC50", "setting": "MCF7 [2]", "value": 15.1, "unit": "µM"}]}
